Source: ChEMBL document CHEMBL2029238, “Contribution of phosphates and adenine to the potency of adenophostins at the IP₃ receptor: synthesis of all possible bisphosphates of adenophostin A” (J Med Chem, 2012)

How the values were obtained:
Assay type in all cases: functional, cell-based
[1] = biological target: Inositol 1,4,5-trisphosphate-gated calcium channel ITPR1 (Rattus norvegicus) (UniProt P29994); test: Agonist activity at rat IP3R1 expressed in chicken DT40 cells assessed as Ca2+ release relative to control
Procedure, shortened: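 DT40 cells stably expressing only rat IP3R1 loaded with Mag-fluo-4AM (20 μM, 1 h, 20 °C). Permeabilized with saponin (10 μg/mL, 4 min, 37 °C), then washed in Mg2+-free cytosol-like medium (~200 nM free Ca2+, pH 7.0). ER Ca2+ loaded with 1.5 mM Mg-ATP for 150 s before ligand addition. Release measured by luminal fluorescence (ex 485/em 520 nm) as a fraction of the 1 μM ionomycin-releasable content.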

[2] = biological target: Inositol 1,4,5-trisphosphate-gated calcium channel ITPR1 (Rattus norvegicus, UniProt P29994); test: Agonist activity at rat IP3R1 expressed in chicken DT40 cells assessed as induction of Ca2+ release
Procedure, shortened: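 DT40 cells stably expressing only rat IP3R1 loaded with Mag-fluo-4AM (20 μM, 1 h, 20 °C). Permeabilized with saponin (10 μg/mL, 4 min, 37 °C), then washed in Mg2+-free cytosol-like medium (~200 nM free Ca2+, pH 7.0). ER Ca2+ loaded with 1.5 mM Mg-ATP for 150 s before ligand addition.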

[3] = biological target: Inositol 1,4,5-trisphosphate-gated calcium channel ITPR1 (Rattus norvegicus) (UniProt P29994); test: Agonist activity at rat IP3R1 expressed in chicken DT40 cells assessed as Ca2+ release at 50 uM relative to control

Sequence of Inositol 1,4,5-trisphosphate-gated calcium channel ITPR1 (Rattus norvegicus) (P29994 whole entry, looked up): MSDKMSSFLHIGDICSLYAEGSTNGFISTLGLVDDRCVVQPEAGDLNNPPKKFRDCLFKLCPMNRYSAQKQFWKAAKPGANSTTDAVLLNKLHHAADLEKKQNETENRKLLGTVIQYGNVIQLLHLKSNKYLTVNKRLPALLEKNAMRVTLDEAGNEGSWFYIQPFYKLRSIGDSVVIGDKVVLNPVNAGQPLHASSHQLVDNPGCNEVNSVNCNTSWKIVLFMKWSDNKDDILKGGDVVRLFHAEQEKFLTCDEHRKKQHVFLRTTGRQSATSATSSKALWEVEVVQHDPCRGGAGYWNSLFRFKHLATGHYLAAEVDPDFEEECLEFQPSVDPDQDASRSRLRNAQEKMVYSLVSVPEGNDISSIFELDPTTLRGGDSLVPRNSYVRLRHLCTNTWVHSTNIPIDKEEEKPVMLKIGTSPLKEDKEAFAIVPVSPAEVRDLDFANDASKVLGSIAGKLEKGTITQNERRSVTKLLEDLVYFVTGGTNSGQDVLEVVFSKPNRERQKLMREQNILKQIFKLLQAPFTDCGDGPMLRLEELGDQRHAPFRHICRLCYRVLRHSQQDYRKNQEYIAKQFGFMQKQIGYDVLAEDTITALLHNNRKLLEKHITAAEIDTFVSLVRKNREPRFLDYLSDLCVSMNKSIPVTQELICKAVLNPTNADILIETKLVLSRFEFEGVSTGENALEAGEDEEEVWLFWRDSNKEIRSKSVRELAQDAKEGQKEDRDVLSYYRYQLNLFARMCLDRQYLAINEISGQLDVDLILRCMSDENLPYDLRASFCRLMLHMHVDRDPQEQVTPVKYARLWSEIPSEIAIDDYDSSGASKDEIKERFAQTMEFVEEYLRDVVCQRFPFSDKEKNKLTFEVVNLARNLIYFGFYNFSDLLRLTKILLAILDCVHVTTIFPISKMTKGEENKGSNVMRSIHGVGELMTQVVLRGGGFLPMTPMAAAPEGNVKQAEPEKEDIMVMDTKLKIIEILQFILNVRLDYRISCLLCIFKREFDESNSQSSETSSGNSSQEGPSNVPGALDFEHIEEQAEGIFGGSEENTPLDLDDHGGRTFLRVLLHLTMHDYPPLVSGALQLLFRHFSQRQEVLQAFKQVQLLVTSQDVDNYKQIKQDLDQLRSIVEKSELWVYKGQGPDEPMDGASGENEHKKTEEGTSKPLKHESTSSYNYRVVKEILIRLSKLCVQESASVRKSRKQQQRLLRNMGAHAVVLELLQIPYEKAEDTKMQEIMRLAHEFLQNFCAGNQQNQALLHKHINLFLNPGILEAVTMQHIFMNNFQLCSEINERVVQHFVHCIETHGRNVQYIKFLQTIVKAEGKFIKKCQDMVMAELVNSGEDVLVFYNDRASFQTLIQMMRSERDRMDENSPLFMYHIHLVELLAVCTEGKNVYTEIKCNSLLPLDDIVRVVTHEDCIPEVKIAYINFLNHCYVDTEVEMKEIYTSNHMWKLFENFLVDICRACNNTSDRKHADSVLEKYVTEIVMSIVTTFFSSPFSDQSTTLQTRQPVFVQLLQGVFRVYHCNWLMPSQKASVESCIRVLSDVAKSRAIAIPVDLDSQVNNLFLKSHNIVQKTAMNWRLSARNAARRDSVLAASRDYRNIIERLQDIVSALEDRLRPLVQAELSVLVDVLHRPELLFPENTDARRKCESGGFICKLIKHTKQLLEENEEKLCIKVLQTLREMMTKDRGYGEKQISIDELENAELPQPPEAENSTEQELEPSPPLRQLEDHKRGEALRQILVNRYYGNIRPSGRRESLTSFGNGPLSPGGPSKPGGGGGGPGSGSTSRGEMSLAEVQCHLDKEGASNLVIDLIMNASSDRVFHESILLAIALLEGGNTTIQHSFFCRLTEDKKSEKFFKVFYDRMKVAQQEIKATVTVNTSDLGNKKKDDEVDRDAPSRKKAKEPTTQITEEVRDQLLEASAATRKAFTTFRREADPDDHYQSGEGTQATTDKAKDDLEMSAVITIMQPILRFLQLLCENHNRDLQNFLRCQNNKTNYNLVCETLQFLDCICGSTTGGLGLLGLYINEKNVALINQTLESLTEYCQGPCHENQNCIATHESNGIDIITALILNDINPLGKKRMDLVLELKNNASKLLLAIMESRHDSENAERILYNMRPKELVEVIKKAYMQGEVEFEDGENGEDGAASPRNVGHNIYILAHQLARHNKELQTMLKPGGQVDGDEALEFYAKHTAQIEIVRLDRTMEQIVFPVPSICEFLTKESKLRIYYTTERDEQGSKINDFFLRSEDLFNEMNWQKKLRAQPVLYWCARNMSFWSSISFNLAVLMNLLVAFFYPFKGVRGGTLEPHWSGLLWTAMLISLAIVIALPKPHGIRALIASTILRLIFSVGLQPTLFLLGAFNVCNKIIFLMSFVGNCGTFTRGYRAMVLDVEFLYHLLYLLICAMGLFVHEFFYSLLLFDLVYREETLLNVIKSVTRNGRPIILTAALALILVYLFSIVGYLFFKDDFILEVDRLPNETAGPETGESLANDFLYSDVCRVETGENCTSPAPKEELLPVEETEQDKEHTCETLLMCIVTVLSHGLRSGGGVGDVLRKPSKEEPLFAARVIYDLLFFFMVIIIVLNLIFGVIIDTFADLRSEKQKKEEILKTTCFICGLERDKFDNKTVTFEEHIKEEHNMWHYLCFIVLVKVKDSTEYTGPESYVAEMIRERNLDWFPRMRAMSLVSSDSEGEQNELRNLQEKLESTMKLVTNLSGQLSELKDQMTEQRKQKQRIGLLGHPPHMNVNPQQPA

Activity [1] [%] | EC50 [2] [µM] | Activity [3] [%] | SMILES
72 | 25.2 | – | O=P(O)(O)O[C@H]1[C@H](OP(=O)(O)O)[C@@H](O)C(O)O[C@@H]1CO (stereo not given in full)
– | 0.0028 | – | Nc1ncnc2c1ncn2[C@@H]1O[C@H](CO)[C@@H](O[C@H]2O[C@H](CO)[C@@H](OP(=O)(O)O)[C@H](OP(=O)(O)O)[C@H]2O)[C@H]1OP(=O)(O)O [ADENOPHOSTIN A]
73 | 8.63 | – | O=P(O)(O)O[C@@H]1[C@@H](O)[C@H](O)[C@H](O)[C@H](O)[C@H]1OP(=O)(O)O
– | 53 | 53 | Nc1ncnc2c1ncn2[C@@H]1O[C@H](CO)[C@@H](O[C@H]2O[C@H](CO)[C@@H](OP(=O)(O)O)[C@H](O)[C@H]2O)[C@H]1OP(=O)(O)O
– | – | 8 | Nc1ncnc2c1ncn2[C@@H]1O[C@H](CO)[C@@H](O[C@H]2O[C@H](CO)[C@@H](O)[C@H](OP(=O)(O)O)[C@H]2O)[C@H]1OP(=O)(O)O
67 | 0.107 | – | Nc1ncnc2c1ncn2[C@@H]1O[C@H](CO)[C@@H](O[C@H]2O[C@H](CO)[C@@H](OP(=O)(O)O)[C@H](OP(=O)(O)O)[C@H]2O)[C@H]1O
